Screens deposited in PubChem by several laboratories.
The list is not random: actives were taken first. Their share in the collection is about 9.5%.
M1 agonist: M1 muscarinic receptor agonism; CHO-M1 cells, Fluo-4 calcium fluorescence, agonist mode; active compounds read high; hit rate 3% among 64,000; B-score at 10 µM; AID 626;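 active = fluorescence rise, raw or as B-score row- and column-corrected plate score, outside the 99.7% band of its plate's samples, either direction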
D1 mod: allosteric modulators of human D1 dopamine receptor; P21728; AID 641; HEK293 D1, CRE-luciferase, dopamine EC30 potentiation; actives deviate in either direction; B-score at 10 µM; hit rate 5.9% among 58,000;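 active = luminescence count or its row- and column-corrected plate score outside the 99.7% band of the plate's sample wells, on either side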
Jurkat viability: cytotoxic compounds reducing Jurkat cell viability; hit rate 1.2% among 56,000; Jurkat E6.1 viability, ATP luminescence, 48 h; AID 463; inhibition, % at 4 µM;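 active = inhibition above the mean inhibition of all tested compounds plus 3 SD, cut at about 28% in these data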
M1 antagonist: M1 muscarinic receptor (rat) antagonism; hit rate 3.4% among 64,000; B-score at 10 µM; CHO-M1 cells, Fluo-4 calcium, ACh EC80 antagonist mode; active compounds read low;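 active = calcium fluorescence response, raw or row-and-column corrected B-score, differing from the plate sample mean either way at a set confidence level, mostly lower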
Target sequence (P08482 whole entry, looked up): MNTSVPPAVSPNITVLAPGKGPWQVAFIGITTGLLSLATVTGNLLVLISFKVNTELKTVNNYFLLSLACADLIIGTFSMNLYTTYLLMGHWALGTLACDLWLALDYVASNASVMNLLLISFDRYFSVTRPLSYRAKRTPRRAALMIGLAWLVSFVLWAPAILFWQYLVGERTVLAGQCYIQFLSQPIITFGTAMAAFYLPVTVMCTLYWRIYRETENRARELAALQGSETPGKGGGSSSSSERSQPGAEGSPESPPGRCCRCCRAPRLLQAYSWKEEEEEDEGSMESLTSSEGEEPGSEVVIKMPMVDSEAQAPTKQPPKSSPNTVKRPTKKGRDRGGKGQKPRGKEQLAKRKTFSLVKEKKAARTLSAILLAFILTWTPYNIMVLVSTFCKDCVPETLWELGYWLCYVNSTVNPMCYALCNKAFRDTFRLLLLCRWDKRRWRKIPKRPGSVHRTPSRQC
HEK293 NFkB inh: lowers PMA/ionomycin-induced NF-kB signal in HEK293 cells | AID 465 | inhibition, % at 3 µM | HEK-293 NF-kB luciferase reporter, luminescence | hit rate 0.21% among 62,000;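 active = inhibition above the mean of all tested compounds plus 3 SD, cut at about 40% in these data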;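 note: 0% = stimulated DMSO wells and 100% = 10 µM reference inhibitor 5653914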
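System – HEK-293 cells with stable firefly luciferase reporter driven by four HIV NF-kB elements · Doses – one dose, 3 µM · Schedule – 1 h compound pre-incubation, 16 h PMA/ionomycin at 37 °C · Technique – luminescence from luciferase substrate reagent · Measure – percent inhibition normalized per plate to DMSO and reference-inhibitor controls · Replicates – tested once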
mHtt clearance: compounds clearing mutant huntingtin protein; inhibition, % at 1.5 µM; hit rate 0.42% among 47,000; HeLa Exon1htt(103Q)mCFP, aggregate imaging; zero = plate's median compound well;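 active = inhibition of aggregate fluorescence above about 70%, also judged a hit by eye on the cell image, limit read from the data, passing the limit was not always enough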;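 note: cells exposed to compound for three days before fixation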
D1 mod confirm: D1 receptor (human) allosteric modulation, confirmed. hit rate 88% among 2,200. shares compounds with D1 mod. HEK293 D1 CRE-luciferase, dopamine EC30 potentiation; active compounds read high. luminescence at 10 µM;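 active = luminescence in either of two replicates above the same-plate mean plus 3 SD of the low-dose dopamine control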
D1 ag no DA: D1 (human) signaling in absence of dopamine. shares compounds with D1 mod. HEK293 D1 CRE-luciferase, luminescence, no dopamine; active compounds read high. luminescence at 10 µM. hit rate 0.8% among 1,900. AID 646; in the data active = luminescence above about 3900
Isoprot counter: alters isoproterenol CRE-luciferase response in HEK293 cells; hit rate 63% among 2,200; shares compounds with D1 mod; luminescence at 10 µM; HEK293 D1 CRE-luciferase, isoproterenol EC30 counter-screen; active compounds read high;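 active = luminescence in either replicate above plate mean of wells with a partly effective reference agonist dose plus 3 SD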;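 note: isoproterenol raises cAMP through native beta-adrenoceptor Gs so signal bypasses D1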
Active calls of the source: *; ? = inconclusive; · = no result given.

SMILES | M1 agonist | D1 mod | Jurkat viability | M1 antagonist | HEK293 NFkB inh | mHtt clearance | D1 mod confirm | D1 ag no DA | Isoprot counter
COc1ccc2c(c1)c1ncn(Cc3ccco3)c(=O)c1n2C | 1.2 | 7.5* | 4 | -0.0012 | 20 | 51 | 12892* | 1532 | 3304*
C[C@H](NS(=O)(=O)c1ccccc1F)C(=O)OCC(=O)N1CCc2ccccc21 | · | · | · | · | · | -2 | · | · | ·
CCN1C(=O)c2c(C)nc3ccccc3c2C1=O | -0.44 | 16* | -5 | 0.043 | -4 | 24 | 15840* | 1572 | 3740*
CCOc1ccc(N=C2NC(=O)C(CC(=O)O)S2)cc1 (stereo unspecified) | -0.15 | · | -2 | 1.3 | 4 | · | · | · | ·
Cc1cc2c(c(SCC(=O)NCCc3ccccc3)n1)C(=O)OC2 | · | · | · | · | · | -56 | · | · | ·
CCOc1ccccc1C(=O)NC(CO)C(=O)O (stereo unspecified) | · | · | · | · | · | -31 | · | · | ·
CCOc1ccc(-c2nc(CSc3nncs3)cs2)cc1OC | 0.18 | 23* | · | 0.67 | 10 | 27 | 21360* | · | 8636*
CCOC(=O)C1CCCCN1Cc1cc(Cl)ccc1O (stereo unspecified) | 0.074 | 4* | · | -0.041 | · | · | 8896* | · | 2724*
Brc1ccccc1Cn1c(-c2cncs2)nc2ccccc21 | 0.78 | 10* | 7 | -0.44 | 7 | -2 | 19056* | 1708 | 4180*
Cc1ccc(-n2c(=O)cc(NCc3cccnc3)[nH]c2=O)cc1 | -0.16 | 0.73 | · | 0.77 | 14 | · | · | · | ·
Cc1cc2n(n1)C(c1ccc3c(c1)OCO3)Nc1ccccc1-2 (stereo unspecified) | 0.84 | 11* | -1 | -0.033 | 0 | · | 17556* | · | 3560*
Cn1c(=O)[nH]c(=O)c2c1nc(N1CCCCC1)n2CCCSc1nc2ccccc2s1 | 0.53 | 5.7* | 7 | 0.077 | 2 | -7 | 16664* | 1660 | 7192*
Nc1nc(NCc2ccccc2)nc(-c2ccccc2)n1 | 0.81 | 21* | -1 | 1.3 | 8 | · | 23340* | · | 3652*
CCn1c(SCC(=O)Nc2nc3ccc(C)cc3s2)nc2c(c1=O)SC(C)C2 (stereo unspecified) | 0.022 | 1.9 | 16 | 0.028 | 5 | · | · | · | ·
CCOC(=O)c1[nH]c(C)c(C(=O)Nc2ccc(F)cc2)c1C | 0.26 | -0.6 | 8 | -0.77 | 6 | · | · | · | ·
CC(=O)Nc1cc2c(cc1C(=O)c1ccc(C)cc1)OCCO2 | 0.81 | 6.2* | -5 | 0.3 | -4 | -20 | 15264* | 1428 | 3928*
N#CCn1c(C2CCCCC2)nc2ccccc2c1=O | 0.75 | 8.4* | · | -0.085 | 8 | · | 16652* | 1540 | 5152*
Nc1c(C(=O)NC2CCCC2)c2nc3ccccc3nc2n1/N=C/c1cccnc1 | 1.2 | 0.11 | -4 | -0.19 | -6 | · | · | · | ·
Cc1ccc(-n2c(SCC(=O)Nc3cc(C)on3)nc3c(c2=O)SC(C)C3)cc1 (stereo unspecified) | 0.62 | 2.3 | -3 | 0.07 | 16 | · | · | · | ·
Cc1ccc(S(=O)(=O)CCc2nc3ccccc3n2CCC#N)cc1 | 0.78 | -0.86 | · | 0.1 | 11 | 50 | · | · | ·
CCOC(=O)c1oc2cccc(O)c2c1CN1CCOCC1 | -0.1 | 5.8* | -3 | 0.4 | 3 | 12 | 7884* | 1544 | 2932
COc1ccc(NC(=O)Cn2nnc(C(N)=O)c2N)c(OC)c1 | -0.36 | -0.075 | -7 | 0.15 | 14 | 22 | · | · | ·
COc1ccc(-c2cc(-c3ccc(OC)cc3)c(C#N)c(SC)n2)cc1 | · | · | · | · | · | 19 | · | · | ·
CCCCc1nc2n[nH]c(N)c2c2c1CCC2 | 0.46 | 7.9* | -5 | -0.053 | 18 | ? | 22688* | 1740 | 6660*
COc1ccc(-c2noc(CCN3C(=O)c4ccccc4C3=O)n2)cc1OC | -0.25 | 2.6* | -10 | 1.2 | 12 | -22 | 17536* | 1456 | 3152
SMILES | M1 agonist | D1 mod | Jurkat viability | M1 antagonist | HEK293 NFkB inh | mHtt clearance | D1 mod confirm | D1 ag no DA | Isoprot counter
Cc1nc2ccccc2c2oc(C(=O)N3CCC(N4CCCCC4)CC3)cc12 | 0.5 | -0.22 | -4 | -0.94 | 9 | · | · | · | ·
CCOc1ccc(-n2c(SCC)nc3c(c2=O)SCC3)cc1 | -0.56 | -0.15 | · | -0.054 | 8 | · | · | · | ·
CCN(CCO)C(=O)C(c1ccccc1)c1ccccc1 | · | · | · | · | · | 60 | · | · | ·
Cc1ccc(Nc2nc(N)nc(CN3CCN(C(=O)c4ccco4)CC3)n2)cc1Cl | 2 | 5.4* | 7 | 0.069 | 13 | -13 | 12072* | 1624 | 3084*
COc1ccc(-n2nnnc2SCC(=O)Nc2nc3c(s2)CCCC3)cc1 | · | · | · | · | · | -18 | · | · | ·
CCOC(=O)c1c(C)oc2c1c(C=NC1CCS(=O)(=O)C1)c(O)c1ccccc12 (stereo unspecified) | 0.0088 | · | 2 | 0.36 | 11 | · | · | · | ·
Cc1ccc(S(=O)(=O)N(C)c2ccc(C(=O)N3CCN(Cc4ccc5c(c4)OCO5)CC3)cc2)cc1 | · | · | · | · | · | -24 | · | · | ·
CCCOC(=O)c1ccc(OCC(O)CN2C(=O)NC(C)(C)C2=O)cc1 (stereo unspecified) | · | · | -5 | · | -1 | · | · | · | ·
COc1ccc(N2CCN(C(=O)c3ccc(N4C(=O)NC5CC4(C)Oc4ccccc45)cc3)CC2)cc1 (stereo unspecified) | 0.9 | -0.34 | 10 | 0.18 | 11 | · | · | · | ·
Cn1c(=O)c2c(SCC(=O)N3CCCc4ccccc43)nc(CC(C)(C)C)nc2n(C)c1=O | -0.17 | 1.5 | -12 | -0.37 | 8 | 9 | · | · | ·
CCOC(=O)CCCSc1nc2sc(C)c(C)c2c(=O)[nH]1 | 0.031 | 2.9* | 4 | -0.12 | 10 | · | 6744* | · | 2704*
O=C(c1ccc(S(=O)(=O)N2CCCCC2)cc1)N1CCN(c2ccccc2)CC1 | 0.5 | 1.3 | -2 | -1.1 | 14 | 41 | · | · | ·
CN1CCN(c2nc(-c3ccccc3)c3cc(Cl)ccc3n2)CC1 | 1.1 | 5* | -4 | -1 | -2 | -26 | 11380* | 1508 | 2660
CCc1ccc(C(=O)NCC2COc3ccccc3O2)o1 (stereo unspecified) | · | 3.7* | -7 | · | -6 | · | 7128 | 1732 | 2436
C=CCn1c(=O)c2c(C)c(C)sc2n2c(Nc3ccc(OC)cc3)nnc12 | 0.9 | 3.3* | -2 | 0.023 | 18 | -53 | 10192* | 1584 | 3324
Brc1ccccc1C1=Nn2c(nnc2-c2ccccc2)SC1 | 0.018 | 12* | 14 | -0.75 | 10 | · | 13500* | 1464 | 5228*
N#Cc1nc(-c2ccco2)oc1NCc1ccco1 | 0.031 | 9.5* | -2 | -0.39 | 20 | 28 | 13820* | 1564 | 3364*
